# EP2 antag: EP2 receptor (human) inhibition; P43116; C6 glioma cells expressing human EP2, cAMP TR-FRET; cells stimulated with saturating PGE2; inhibition, % at 25 µM; hit rate 0.52% among 260,000; AID 1422;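 active means percent inhibition above 40 after rounding to a whole number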;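 further: rat C6 glioma host cells with rolipram phosphodiesterase inhibitor present; the protocol text gives 20 µM as final concentration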
# EP2 mod: modulators of human EP2 prostaglandin E2 receptor | P43116 | EP2-expressing cells, cAMP HTRF FRET, PGE2 co-stimulation | induction, % at 25 µM | hit rate 0.83% among 260,000;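 active means compounds whose cAMP rise, as percent of the full-agonist control response, exceeds 60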;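 further: rat C6 glioma line stably carrying human EP2 under a CMV promoter; the protocol text gives 20 µM as final concentration; 100% = response of wells given 1 µM PGE2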
# MC4R barr agon: agonists of human melanocortin 4 receptor (MC4R) beta-arrestin | P32245 | U2OS MC4R beta-arrestin complementation, luminescence; percent of melanotan II response, DMSO zero | activation, % at 8.9 µM | hit rate 0.98% among 360,000 | AID 540308;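 active means activation above a per-plate cutoff, the mean activation of sample wells on that plate plus 3 SD, cut at about 8% in these data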
# Target sequence (P32245 whole entry, looked up): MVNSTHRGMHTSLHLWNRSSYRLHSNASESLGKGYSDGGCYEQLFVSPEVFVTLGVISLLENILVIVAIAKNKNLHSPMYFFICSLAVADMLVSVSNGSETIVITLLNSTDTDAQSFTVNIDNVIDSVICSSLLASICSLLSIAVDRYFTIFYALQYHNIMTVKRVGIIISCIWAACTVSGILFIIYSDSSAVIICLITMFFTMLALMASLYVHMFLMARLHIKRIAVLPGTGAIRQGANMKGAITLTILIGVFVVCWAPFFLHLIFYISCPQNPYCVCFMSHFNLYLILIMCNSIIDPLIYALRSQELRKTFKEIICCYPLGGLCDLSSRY
# MC4R antag cAMP: antagonists of human melanocortin 4 receptor (MC4R). P32245. hit rate 0.48% among 360,000. inhibition, % at 6.5 µM. MC4R-expressing cells, MTII-stimulated cAMP, LANCE TR-FRET;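 active means inhibition above its plate's cutoff, the mean of tested wells on that plate plus 3 SD, cut at about 29% in these data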;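 further: 0% = Melanotan II alone and 100% = Melanotan II plus saturating MCL0020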
#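 Material: human MC4R-expressing U2OS cells. Probe or stimulus: Melanotan II challenge. Dosing: 6.5 µM single dose. Times: 30-min compound, 1-h challenge, 1-h detection, room temperature. Technique: TR-FRET with Eu-cAMP and labeled anti-cAMP, 671 nm. Replication: singlicate.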
# Exocytosis inh: lytic granule exocytosis inhibition; TALL-104 LAMP-1 surface exposure, flow cytometry; cells stimulated with thapsigargin and PMA; inhibition, % at 10 µM; AID 651702; hit rate 0.66% among 360,000;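 active means inhibition above about 55%, limit read from the data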
# T cell modulator: modulates CD8 T cell binding to vesicles | 2C CD8+ T cell-vesicle binding, flow cytometry; active compounds read low | AID 2052 | response (vesicle binding), % at 7 µM | hit rate 0.068% among 330,000;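 active means response, share of CD8 T cells binding vesicles, and their 90th percentile fluorescence all below set limits, cut at about 80% in these data, passing the limit was not always enough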;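 further: values below 100% mean blocked vesicle binding to the CD8+ T cells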
#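 Read-out – percent CD8+ FL2 mean versus row control · System – murine 2C transgenic CD8+ T lymphocytes · Times – 1.5 h cell–vesicle binding at 37 °C, then 20 min icy labelling · Control set – naked vesicles low, QL9 vesicles with vehicle high · Detection – cytometric PE anti-B7-1 and Alexa647 anti-CD8 signals after 1% paraformaldehyde fixation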
# An asterisk follows results filed as active; i = inactive; · = not tested or not shown; ! = not confirmed by another sample. In the library only some 2.6% were active in any assay of this set; here they are far more common.
SMILES,EP2 antag,EP2 mod,MC4R barr agon,MC4R antag cAMP,Exocytosis inh,T cell modulator
O=C(c1ccc(Cl)c([N+](=O)[O-])c1)N(Cc1ccccc1)C1CCS(=O)(=O)C1 (configuration not stated),12,0,1,17,-6,73
Cc1cccc(CN2C(=O)N/C(=C/c3ccc(C)s3)C2=O)c1,11,-2,9.2*,-15,5,0
Cc1cn([C@H]2C[C@H](O)[C@@H](CNC(=O)[C@H](N)C3CC3)O2)c(=O)[nH]c1=O,·,·,-1,0,-7,·
N#Cc1ccc(CSc2nnc(-c3c[nH]c4ccccc34)n2-c2ccccc2)cc1,5,-6,4,4,96*,276
CCCCn1c(NC(=O)c2ccccc2Cl)c(C#N)c2nc3ccccc3nc21,16,7,4,6,63*,253
Cc1cc(C)c2cc(CN(CC3CCCO3)C(=S)NCCCN(C)C)c(=O)[nH]c2c1 (configuration not stated),13,-6,·,·,·,·
Cc1cc(C)c2cc(CN(Cc3cccs3)C(c3nnnn3C(C)(C)C)C(C)C)c(=O)[nH]c2c1 (configuration not stated),14,61*,·,·,·,·
OCCNc1nc2nonc2nc1NCCO,6,-5,0,2,1,203
CCOc1ccc(/C=N/NC(=O)c2ccc(CSc3nc4ccccc4[nH]3)cc2)cc1,6,-5,2,14,-2,i
O=C1Nc2ccccc2/C1=C/C(=O)c1cccs1,69*,-56,-1,-2,1,300
Cc1cc(C)cc(NS(=O)(=O)c2ccc(NC(=S)NC(=O)c3cccs3)cc2)c1,42*,-87,-2,7,8,225
Cc1ccc2nc(-c3ccc(NC(=S)NCC(C)(C)CN(C)C)cc3)sc2c1,·,·,-2,2,56*,·
CSc1nc(N2CCCC2)c2c(c1C#N)CC(C)(C)OC2,6,0,0,10,0,237
Cc1ccc(NC(=O)COC(=O)c2ccc(-n3nc(C)cc3C)cc2)c(F)c1,·,·,8.6*,-7,-1,147
COc1ccc(-c2nn(-c3ccccc3)cc2C=O)cc1[N+](=O)[O-],·,·,9.5*,-4,5,125
COc1ccc(CCNC(=O)C2(C)CCC(=O)N2Cc2ccc3c(c2)OCO3)cc1OC (configuration not stated),5,12,1,7,3,497
CC(C)(C)OC(=O)N1CCC(NC(=O)c2[nH]cnc2C(=O)Nc2ccccc2)CC1,·,·,8.5*,3,11,241
COc1ccc(Cn2c(-c3ccc(C)cc3)nc3c(c(=O)c4ccccc4n3C)c2=O)cc1,10,1,9.2*,15,1,475
Cc1ccc([C@@H]2CC=C(C(=O)O)[C@H](c3ccc(C(C)(C)C)cc3)N2S(=O)(=O)c2ccc(C)cc2)cc1,·,·,5,11,-2,351
CCn1c(=O)c2[nH]c(Cl)nc2n(CC)c1=O,·,·,0,1,-6,·
O=C(NCC1CC1)c1ccc(Nc2nc3ccc(Br)cc3[nH]2)cc1,74*,-44,1,11,1,390
Cc1c(Cl)cccc1NC(=S)NCCc1ccc(F)cc1,·,·,-1,9,84*,154
CN1C2CC(OC(=O)C(CO)c3ccccc3)CC1C1OC12 (configuration not stated),·,·,-2,22,0,534
Cc1cccc2cc(C#N)c(SCC(=O)N3CCC(C)CC3)nc12,10,-1,3,0,1,242
O=C(CSCc1cccc(Br)c1)N1CCOCC1,4,36,0,-2,2,524
SMILES,EP2 antag,EP2 mod,MC4R barr agon,MC4R antag cAMP,Exocytosis inh,T cell modulator
CCOC(=O)N1CCC(NC(=O)CN2C(=O)C(CC)Oc3ccc(C)cc32)CC1 (configuration not stated),7,11,-1,6,0,523
Nc1nnc(SCc2coc(-c3ccc(Cl)cc3)n2)s1,10,-40,-2,2,-8,225
O=C(Nc1nccs1)c1ccc(COc2ccccc2)o1,·,·,1,1,2,193
Clc1ccc(Nc2nc3ccccc3n3nnnc23)cc1,11,26,6,3,-4,306
CCCC(c1nnnn1C1CCCCC1)N(Cc1ccco1)Cc1cc2c(C)cc(C)cc2[nH]c1=O (configuration not stated),20,69*,·,·,·,·
O=C(c1ccccc1)N1N=C(c2cccs2)CC1c1ccccc1O (configuration not stated),·,·,8.4*,-1,9,419
O=S(=O)(O)c1ccc(N=Nc2ccc3c(S(=O)(=O)O)cccc3c2O)c2ccccc12,56*,-9,·,·,·,·
O=C(CN1C(=O)CSC1=O)Nc1ccccc1F,22,0,-2,6,-1,232
CCC(CN1CCN(C)CC1)NC(=O)Cc1ccc2c(c1)CCC2 (configuration not stated),46*,-33,·,·,·,·
O=C(O)CCc1ccc(-c2ccccc2)n1-c1cccc(C(=O)O)c1,·,·,-2,-3,-1,119
COc1ccc(N2CC(O)=C(c3nc(-c4ccc(Br)cc4)cs3)C2=N)cc1,48*,-32,4,7,-7,227
COCCNC(=O)COc1ccc(C)cc1C(=O)c1cc(C#N)c(=O)n(C2CC2)c1,12,-23,-1,19,-1,433
Cn1c(=O)c2c(nc(NCCNc3nc4c(c(=O)n(C)c(=O)n4C)n3C)n2C)n(C)c1=O,45*,20,·,·,·,·
C#CCNC(=O)C1=C[C@H](c2coc3ccccc3c2=O)C[C@H](OCc2ccc(CO)cc2)O1,13,-12,-1,3,-4,334
O=C(Nc1ccccc1F)c1ccc2nc(N3C(=O)CCC3=O)sc2c1,26,-3,0,33*,-8,837
O=C(CN(C(=O)CNC(=O)c1cccs1)c1ccccc1F)NC1CCCCC1,14,-12,1,22,14,306
CCN(C(=O)C1CC1)c1nc(-c2cc(OC)ccc2OC)cs1,9,65*,·,·,·,·
CCOC(=O)C1CCN(C(=O)CN2C(=O)c3ccccc3S2(=O)=O)CC1,·,·,-2,-1,-1,0.0*
O=C(COC(=O)Cc1cccc(C(F)(F)F)c1)NC1CC1,10,23,0,12,-4,404
Cc1ccc(NC(=S)N(CCCN2CCCC2)Cc2cccn2Cc2ccc(Cl)cc2)cc1C,3,-8,2,10,81*,139
CC(=O)N1CCOc2cc(S(=O)(=O)NC(C)c3ccccc3)c(Cl)cc21 (configuration not stated),·,·,1,-2,0,646
N#Cc1c(-c2ccc3c(c2)OCO3)cc(-c2ccc(F)cc2)nc1N,22,61*,·,·,·,·

# Compound activity: PubChem, several laboratories
